Results published in ChEMBL document CHEMBL2146365, “Design and synthesis of EGFR dimerization inhibitors and evaluation of their potential in the treatment of psoriasis” (Bioorg Med Chem, 2012).
Calls of active or inactive are those of the source. The calls are words filed in the database; no cut-off is given here.

How the values were obtained:
[1] = test system: HaCaT; test: Induction of apoptosis in human HaCaT cells assessed as viable cells at 111.6 uM after 9 hrs by AnnexinV-FITC/propidium iodide based FACS flow cytometry; type: functional; conditions: read-out: Activity
Summary of the method: (§1)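 HaCaT cells at 10^6 cells/ml were attached overnight and exposed to vehicle, 111.6, 223.2 or 446 µM for 9 h. Cells were then trypsinized, washed in ice-cold PBS and stained with Annexin V-FITC/PI. FACScan analysis used FL1/FL2, 10,000 events per sample, scatter gating, and quadrants set with single-stain controls. Runs were in triplicate and results are means of two experiments.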

[2] = Cytotoxicity against HPV-16 transformed human CCD-1106 cells assessed as cell viability after 6 hrs by MTT assay; type: functional; conditions: CCD-1106, 6 h, read-out: LD50 (the source's name)
Summary of the method: (§2)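 Cells were plated at 10,000/well, attached overnight, and exposed 6 or 24 h to eight drug concentrations with six in-plate replicates (DMSO <1%). MTT (0.5 mg/ml in PBS) was added for 2 h at 37 °C, then dissolved in 90% isopropanol/10% DMSO, and A590 was read. Values were corrected against untreated controls. LD₅₀ is reported as mean ± S.E.M., n = 3.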

[3] = target: Epidermal growth factor receptor (Homo sapiens) (UniProt P00533); test: Inhibition of EGFR-mediated p38 phosphorylation in HPV-16 transformed human CCD-1106 cells at 116.8 uM after 30 mins by densitometric analysis; type: cell-based
Sequence of Epidermal growth factor receptor (Homo sapiens) (P00533 whole entry): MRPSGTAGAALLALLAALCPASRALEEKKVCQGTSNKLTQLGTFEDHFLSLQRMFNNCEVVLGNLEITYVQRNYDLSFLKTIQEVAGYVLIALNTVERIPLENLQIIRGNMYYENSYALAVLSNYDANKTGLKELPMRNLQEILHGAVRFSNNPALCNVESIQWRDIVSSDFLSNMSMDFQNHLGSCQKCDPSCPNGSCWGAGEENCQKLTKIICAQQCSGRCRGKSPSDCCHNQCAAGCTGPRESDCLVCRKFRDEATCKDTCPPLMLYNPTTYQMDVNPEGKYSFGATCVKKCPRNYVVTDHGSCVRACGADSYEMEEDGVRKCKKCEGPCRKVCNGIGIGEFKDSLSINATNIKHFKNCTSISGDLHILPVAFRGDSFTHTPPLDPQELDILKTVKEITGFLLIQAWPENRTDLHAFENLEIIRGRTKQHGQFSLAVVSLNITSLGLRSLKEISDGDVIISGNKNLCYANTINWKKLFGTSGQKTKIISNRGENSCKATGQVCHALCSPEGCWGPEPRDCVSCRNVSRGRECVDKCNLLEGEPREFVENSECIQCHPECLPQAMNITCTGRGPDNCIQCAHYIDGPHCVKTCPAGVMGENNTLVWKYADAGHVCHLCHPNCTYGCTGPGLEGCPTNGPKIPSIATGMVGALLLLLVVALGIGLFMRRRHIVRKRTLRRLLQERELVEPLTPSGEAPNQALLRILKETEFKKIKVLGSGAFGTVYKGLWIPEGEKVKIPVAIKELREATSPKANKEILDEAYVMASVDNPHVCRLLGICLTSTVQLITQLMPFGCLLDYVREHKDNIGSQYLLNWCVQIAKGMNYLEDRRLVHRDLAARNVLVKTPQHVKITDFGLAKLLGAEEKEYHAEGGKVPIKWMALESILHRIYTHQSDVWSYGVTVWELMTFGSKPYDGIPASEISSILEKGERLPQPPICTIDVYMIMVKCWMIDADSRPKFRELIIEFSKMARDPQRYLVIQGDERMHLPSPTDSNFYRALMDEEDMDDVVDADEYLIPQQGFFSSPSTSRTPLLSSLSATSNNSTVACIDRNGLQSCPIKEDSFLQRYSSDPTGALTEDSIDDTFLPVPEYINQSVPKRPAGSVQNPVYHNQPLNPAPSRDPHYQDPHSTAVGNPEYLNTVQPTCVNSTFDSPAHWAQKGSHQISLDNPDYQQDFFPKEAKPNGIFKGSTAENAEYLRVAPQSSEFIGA
Summary of the method: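 CCD-1106 cells were treated with compound for 30 min at 37 °C, then stimulated with EGF. Lysates were separated by SDS-PAGE, blotted to nitrocellulose and blocked in 3% BSA/NaTT. Blots were probed with p-ERK (E-4) or p-p38 (D-8) antibodies, detected by ECL and quantified by densitometry.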

[4] = Cytotoxicity against HPV-16 transformed human CCD-1106 cells assessed as LDH release after 24 hrs by CYTOX-96 assay; type: functional; conditions: CCD-1106, 24 h, read-out: LD50 (the source's name)
Summary of the method: (§3)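 LDH release was read with the CytoTox 96 kit following the kit protocol after 6 or 24 h drug exposure. Cells were seeded at 10,000/well and attached overnight. Eight concentrations were run with six in-plate replicates; DMSO was <1% in all wells, with medium-only blanks. LD₅₀ is reported as mean ± S.E.M., n = 6. CCD-1106 were grown in supplemented keratinocyte SFM; HaCaT in DMEM/10% FBS.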

[5] = test system: HaCaT; test: Induction of apoptosis in human HaCaT cells assessed as viable cells at 446 uM after 9 hrs by AnnexinV-FITC/propidium iodide based FACS flow cytometry; type: functional; conditions: read-out: Activity; summary of the method: as §1
[6] = test system: HaCaT; test: Induction of apoptosis in human HaCaT cells after 12 hrs by electron microscopy; type: functional, cell-based
[7] = test system: HaCaT; test: Induction of necrosis in human HaCaT cells after 12 hrs by electron microscopy; type: functional, cell-based
[8] = test system: HaCaT; test: Cytotoxicity against human HaCaT cells assessed as LDH release after 6 hrs by CYTOX-96 assay; type: functional; conditions: read-out: LD50 (the source's name); summary of the method: as §3
[9] = test system: HaCaT; test: Induction of apoptosis in human HaCaT cells assessed as late phase apoptotic/necrotic cells at 446 uM after 9 hrs by AnnexinV-FITC/propidium iodide based FACS flow cytometry; type: functional; summary of the method: as §1
[10] = test system: HaCaT; test: Cytotoxicity against human HaCaT cells assessed as cell viability after 6 hrs by MTT assay; type: functional; conditions: read-out: LD50 (the source's name); summary of the method: as §2
[11] = Antioxidant activity in bovine brain assessed as inhibition of iron-ascorbate-induced lipid peroxidation by thiobarbituric acid test; type: functional, tissue-based, Bos taurus
Summary of the method: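 Hit compounds were tested for inhibition of lipid peroxidation by the thiobarbituric acid (TBA) assay. Propyl gallate served as the standardizing positive control, tested at 100 µM.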

[12] = test system: HaCaT; test: Induction of apoptosis in human HaCaT cells assessed as early phase apoptotic cells at 446 uM after 9 hrs by AnnexinV-FITC/propidium iodide based FACS flow cytometry; type: functional; summary of the method: as §1
[13] = test system: HaCaT; test: Growth inhibition of human HaCaT cells after 72 hrs by neutral red uptake assay; type: functional
Summary of the method: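 Neutral red uptake assay over 72 h. Cells were seeded at 10,000 cells/well and attached overnight, then exposed to eight concentrations with six replicates (DMSO <1%). CCD-1106 were grown in keratinocyte SFM with supplements. HaCaT were grown in DMEM with 10% FBS and 2 mM L-glutamine. NHEK (pooled adult) were grown in keratinocyte growth medium with supplement. Values are means, n = 6, against the untreated control.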

[14] = test system: HaCaT; test: Cytotoxicity against human HaCaT cells assessed as LDH release after 24 hrs by CYTOX-96 assay; type: functional; conditions: read-out: LD50 (the source's name); summary of the method: as §3

Compound `CCOc1cc(/C=N\Nc2nc3c(c(=O)n(C)c(=O)n3C)n2Cc2ccccc2)ccc1O` has a viability at 111.6 µM [1] of 82%, a CC50 [2] of 234 µM and an inhibition [3] of 11%. The CC50 [4] was over 446 µM, the viability at 446 µM [5] was 61% and the Activity [6] was “Active”. For the same compound, the Activity [7] was “inactive”, the CC50 [8] was 446 µM and the Activity [9] was 15%. For the same compound, the CC50 [10] was 440 µM, the IC50 [11] was 8 µM and the Activity [12] was 24%. It also gave a GI50 [13] of 22 µM and a CC50 [14] of 446 µM.
